These results are taken from ChEMBL document CHEMBL4513216, “Probing the Open Global Health Chemical Diversity Library for Multistage-Active Starting Points for Next-Generation Antimalarials” (ACS Infect Dis, 2020).

This series in a line: Toxicity liver stage against HepG2, at 10uM. The class given is cell-based. Also noted: test concentration 10 uM, cell line HepG2-A16-CD81EGFP. The settings on record: human, HepG2-A16-CD81EGFP cells; read-out: INHIBITION
The method, boiled down: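 Uninfected HepG2-A16-CD81EGFP cells, 3 × 10^3 per well, 1536-well, plated on prespotted compound at 10 μM final, parasite-free screening media added to match infected plates; puromycin 10 μM positive, DMSO 0.5% negative; run in parallel with 48 h PbLuc assay at 37 °C, 5% CO2; viability by CellTiter-Glo luminescence, normalized to controls.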
Consider `COc1ccc(NC(=O)C2CC(=O)n3cnnc3S2)cc1` (centres undefined), for which the cytotoxicity at 10 µM turned out to be 1.64%.

`COc1cc(NC(=O)c2nc3ccccc3n(C)c2=O)cc(OC)c1`: the cytotoxicity at 10 µM stood at 7.67%.

In the case of `CC(C)C(=O)Nc1ccc2c(c1)ncn2CC(=O)NCCN(C)C`, the cytotoxicity at 10 µM was -9.1%.

Consider `COc1ccc2nnc(CCC(=O)Nc3nc(C)c(C)s3)n2n1`, for which the cytotoxicity at 10 µM was -3.18%.

Turning to `COc1cc(OC)cc(C(=O)NCc2nn(C)c3c2COCC3)c1`, the cytotoxicity at 10 µM was determined as 6.17%.

As to `CN1CCc2c(C#N)c(NCc3ccccc3)n3cnnc3c2C1`, the cytotoxicity at 10 µM is 3.93%.

For `CC(C)NC(=O)N1CCN(C(=O)N(C)C)CC2(CC(=O)N(C)C2)C1` (centres undefined), the cytotoxicity at 10 µM was -17.8%.

`CCCNC(=O)c1nn(CC)cc1Cl`: the cytotoxicity at 10 µM was determined as 6.11%.

As to `CCn1cc(NC(=O)CN2C(=O)CC(C)(C)c3ccccc32)cn1`, the cytotoxicity at 10 µM is -1.7%.

On to `O=C(CC1CCCC1)N1CCC(c2noc(-c3ccccn3)n2)CC1`, for which the cytotoxicity at 10 µM came to 5.05%.

As for `Cc1nc(CN2CCCC(c3nccs3)C2)cs1` (centres undefined), the cytotoxicity at 10 µM was determined as 2.3%.

`O=C(Cn1cc(Cl)cn1)N1CCCC(c2cc3ccccc3cn2)C1` (centres undefined): the cytotoxicity at 10 µM is -27.3%.

`Cc1cccnc1CN1CC[C@@](C)(O)[C@H](Oc2ccccc2)C1`: the cytotoxicity at 10 µM is -9.11%.

In the case of `CC1CCN(C(=O)c2cnc(CC3CCCN(C)C3)cn2)CC1` (centres undefined), the cytotoxicity at 10 µM is -11.7%.

As for `Cc1cc(-c2cnc(NCc3ccccn3)nc2C(C)C)on1`, the cytotoxicity at 10 µM was -1.51%.

Regarding `COCC(=O)N1CCCC1c1cccc(Cc2ccccc2F)n1` (centres undefined), the cytotoxicity at 10 µM was -37.7%.

On to `O=C(NC1CC1)c1cc(C2CC2)nc2onc(C3CCNCC3)c12`, for which the cytotoxicity at 10 µM is 7.16%.

On to `Cc1ccc(S(=O)(=O)Nc2ccc(C)c(C(=O)O)c2)s1`, for which the cytotoxicity at 10 µM was -1.51%.

`O=C(c1cc[nH]n1)N1CCc2cc(Br)sc2C1`: the cytotoxicity at 10 µM amounted to 7.01%.

On to `Cc1ccnc2c1NC(=O)CN2C(=O)CCc1ccccc1`, for which the cytotoxicity at 10 µM is -20.1%.

`CCCc1cc(C(=O)N2CCCN(c3cccnn3)CC2)[nH]n1`: the cytotoxicity at 10 µM was -1.16%.

On to `CC(C)C(=O)Nc1cccc(CNC(=O)CSCc2ccccn2)c1`, for which the cytotoxicity at 10 µM was determined as 9.65%.

For the molecule `COc1ccc(C2(C(=O)NC3CCc4nccn4C3)CCCC2)cc1` (centres undefined), the cytotoxicity at 10 µM turned out to be 4.48%.

On to `CCOc1ccccc1CN(C)C(C)c1nc(-c2cccnc2)no1` (centres undefined), for which the cytotoxicity at 10 µM came to 7.84%.

As to `CC(=O)N1CCN(C(=O)NC(C)Cn2ccnc2)CC1` (centres undefined), the cytotoxicity at 10 µM was -1.05%.

As to `CCN(CC)C(CNC(=O)CCc1nc(C(C)C)no1)c1ccco1` (centres undefined), the cytotoxicity at 10 µM is 5.91%.

With `CC(C)N1CCC(NC(=O)NCc2cccnc2)C1` (centres undefined), the cytotoxicity at 10 µM stood at 7.67%.

As for `CN(CCCOc1ccccc1)S(=O)(=O)c1cnn(C)c1`, the cytotoxicity at 10 µM is -6.7%.

`NC(=O)NC(=O)C(c1ccccc1)N1CCN(Cc2ccccc2)CC1` (centres undefined): the cytotoxicity at 10 µM is -5.68%.

In the case of `COCCNC(=O)CCNc1cc(C)nc(-c2ccncc2)n1`, the cytotoxicity at 10 µM was -1.26%.

On to `Cc1cc(CN2CCN(C(=O)C3(C#N)CCCCC3)CC2)on1`, for which the cytotoxicity at 10 µM was 4.81%.

Turning to `CCC1CCC(N(Cc2cc(=O)n(C)c(=O)n2C)C2CC2)CC1` (centres undefined), the cytotoxicity at 10 µM stood at 22.6%.

With `Cc1ccc(C(=O)N(CC2CCCO2)c2ccncc2)o1` (centres undefined), the cytotoxicity at 10 µM was -3.08%.

As to `CN(C)CCn1c(=O)oc2ccc(NC(=O)CSc3ccccc3)cc21`, the cytotoxicity at 10 µM is -3.51%.

With `COC(C)c1nc(CN2CCCNCC2)cs1` (centres undefined), the cytotoxicity at 10 µM is -3.78%.

For the molecule `CCc1nc(CN2CCCC(N(C)Cc3cnc(C)cn3)C2)no1` (centres undefined), the cytotoxicity at 10 µM was -5.66%.

On to `N#Cc1ccc(CNc2cccc(C(=O)N3CCOCC3)c2)cc1`, for which the cytotoxicity at 10 µM is -4.34%.

Take `CC(C)Cc1nc(CN2CCC(NC(=O)c3cccs3)CC2)no1`: the cytotoxicity at 10 µM was -2.56%.

In the case of `CN(CCc1ccccn1)C1CCCN(Cc2noc(C3CC3)n2)C1` (centres undefined), the cytotoxicity at 10 µM is 11.6%.

In the case of `CCCOc1cc(C)ccc1NC(=O)N(C)C`, the cytotoxicity at 10 µM is -4.59%.

Regarding `Cc1cc(S(=O)(=O)NC(=O)CCc2cncc(F)c2)c(C)s1`, the cytotoxicity at 10 µM is -1.99%.

For `CC(=O)N(Cc1ccsc1)c1ccccc1`, the cytotoxicity at 10 µM was -1.74%.

In the case of `COCCS(=O)(=O)NC(C)c1ccccc1Cl` (centres undefined), the cytotoxicity at 10 µM came to 5.53%.

`COc1c(CNCc2cccnc2OC2CCCC2)c(C)nn1C`: the cytotoxicity at 10 µM is -2.01%.

For the molecule `Cc1cnn(CCNC(C)c2nnc(-c3cccc(Cl)c3)o2)c1` (centres undefined), the cytotoxicity at 10 µM is -1.41%.

`CN1CCC(N(C)c2ccccc2CNCc2ccco2)CC1`: the cytotoxicity at 10 µM is -9.05%.

As to `COCCN(Cc1ccccn1)C(=O)c1ccc(=O)n(C)c1`, the cytotoxicity at 10 µM is -16.8%.

`CSCc1cc(F)ccc1CNCc1ccncc1`: the cytotoxicity at 10 µM was -7.53%.

As to `CC(=O)N(C)c1nc(Cn2nnnc2C(C)(C)C)cs1`, the cytotoxicity at 10 µM came out at 6.56%.

`CC(C)(C)C(NCC(=O)N1CCNC(=O)C1)c1ccccc1` (centres undefined): the cytotoxicity at 10 µM is -10.7%.

`CCOCCN1CCN(CC(O)c2ccc(C(F)(F)F)cc2)CC1` (centres undefined): the cytotoxicity at 10 µM was -16.6%.

For `CN(CCC(N)=O)Cc1cc(Br)cs1`, the cytotoxicity at 10 µM was -0.711%.

As to `CNC(=O)c1c(C)cccc1NCc1nnc(C2CC2)o1`, the cytotoxicity at 10 µM came out at 2.41%.

With `CS(=O)(=O)c1nnc(NC(=O)CCc2ccc(Cl)s2)[nH]1`, the cytotoxicity at 10 µM was 6.13%.

With `CCN(C)c1ccc(CNS(=O)(=O)CC2CCCO2)cc1F` (centres undefined), the cytotoxicity at 10 µM came to 11.9%.

Take `COCC1CN(S(=O)(=O)c2ccccc2)Cc2ncnn2C1` (centres undefined): the cytotoxicity at 10 µM is -117%.

For the molecule `CN(C)CC(=O)N1Cc2nnn(C)c2C(COCC2CC2)C1` (centres undefined), the cytotoxicity at 10 µM was -99.4%.

As to `CCOCCn1c(=O)[nH]c2cc(C(=O)N(C)Cc3cnn(C)c3)ccc21`, the cytotoxicity at 10 µM amounted to 2.81%.

In the case of `COC(=O)c1cc(C)nc(N2CCN(Cc3ccn(C(C)C)c3)CC2)n1`, the cytotoxicity at 10 µM stood at 9.77%.

With `CC(C)c1nnc2sc(CC3CN(C(C)C)CCO3)nn12` (centres undefined), the cytotoxicity at 10 µM was -13.8%.

As for `CCc1n[nH]c(SCC(=O)N2CCc3[nH]nc(C4CCC4)c3C2)n1`, the cytotoxicity at 10 µM is -12.1%.

As to `Cc1cc(Cn2cc(C(C)Cc3ccc4c(c3)OCO4)nn2)n[nH]1` (centres undefined), the cytotoxicity at 10 µM came out at 5.92%.

In the case of `CCn1ccnc1C1CCN(Cc2cccc(C)n2)CC1`, the cytotoxicity at 10 µM is -7.93%.

On to `CCOC(=O)c1coc(N2CCN(Cc3cc(C)cc(C)c3)C(=O)C2)n1`, for which the cytotoxicity at 10 µM was found to be 4.24%.

Consider `Cc1cc(C)n(CC(C)NC2CCN(Cc3cccc(O)c3)CC2)n1` (centres undefined), for which the cytotoxicity at 10 µM is -2.01%.

Take `COCc1ncc(CN2C[C@@H](C(=O)O)[C@H](C(C)C)C2)cn1`: the cytotoxicity at 10 µM was -2.97%.

On to `Cc1cc(C)c2[nH]c(C(=O)NCCN3CCOC3=O)c(C)c2c1`, for which the cytotoxicity at 10 µM was -0.2%.

In the case of `CNC(=O)c1n[nH]c2c1C(c1cccc3[nH]ccc13)CC(=O)N2` (centres undefined), the cytotoxicity at 10 µM amounted to 4.06%.

Turning to `CCOc1ccc2[nH]c(=O)c(CN3CCCCC3C)cc2c1` (centres undefined), the cytotoxicity at 10 µM was -0.895%.

Regarding `CCn1cc(CN2CCC(CNC(C)=O)CC2)cc1C#N`, the cytotoxicity at 10 µM is -6.21%.

Consider `C[C@H](c1ccc(Cl)cc1)n1c(C2CC2)n[nH]c1=O`, for which the cytotoxicity at 10 µM was 9.33%.

On to `CCOCCC(=O)N(Cc1ccncc1)C(C)CC` (centres undefined), for which the cytotoxicity at 10 µM was 9.99%.

As to `Cc1c(NCc2cccnc2)cccc1C(=O)N1CCC(N(C)C)C1` (centres undefined), the cytotoxicity at 10 µM turned out to be 14.1%.

Consider `CSc1ccc(-c2nc(CN3C[C@@H](C)NC[C@@H]3C)c(C)o2)cc1`, for which the cytotoxicity at 10 µM was -3.06%.

Consider `O=C(Nc1ccccc1OCc1ccccn1)NC1CCOCC1`, for which the cytotoxicity at 10 µM worked out at 6.78%.

For the molecule `CCNC(=O)[C@@H]1C[C@H](N)CN1C(=O)c1c[nH]c2ccccc12`, the cytotoxicity at 10 µM is -8.34%.

For the molecule `CC1(C)CN(CCC(=O)NCc2cccc(Cl)c2)CC[C@]1(C)O`, the cytotoxicity at 10 µM is -3.45%.

For `COc1cccc(CN2CC3(CCNCC3)CCC2=O)c1OC`, the cytotoxicity at 10 µM worked out at 6.39%.

For the molecule `Cc1nc(NCc2scnc2-c2ccccc2)cc(C2CCNCC2)n1`, the cytotoxicity at 10 µM amounted to 1.69%.

As for `CSCCC(O)C(=O)N(C)Cc1cnn(-c2ccc(F)cc2)c1` (centres undefined), the cytotoxicity at 10 µM is -5.36%.

As for `Cc1ccc(C)c(OC(C)C(=O)NCc2cccnc2)c1` (centres undefined), the cytotoxicity at 10 µM was found to be 2.13%.

Regarding `CCc1nn(C)c(Cl)c1CN1CCN(c2nc(C(N)=O)cs2)CC1`, the cytotoxicity at 10 µM amounted to 8.81%.

For the molecule `Cc1ccc(C)c(OC(C)C(=O)NCCNc2cccnc2)c1` (centres undefined), the cytotoxicity at 10 µM came to 1.32%.

Turning to `Cc1cc(C(=O)N2CCC(c3nccn3Cc3ccncc3)CC2)no1`, the cytotoxicity at 10 µM is -15.7%.

Regarding `CCn1ncc(Br)c1CN(C)S(=O)(=O)c1ccc(C)cc1`, the cytotoxicity at 10 µM came out at 14.5%.

As for `NCc1cn(-c2ccccc2C(=O)NCc2ccccc2)cn1`, the cytotoxicity at 10 µM turned out to be 3.32%.

With `Cc1ccc(NC2CCN(C(=O)CCc3ccncc3)CC2)nn1`, the cytotoxicity at 10 µM is -9.43%.

For the molecule `O=C1CCc2cc(NC(=O)C3CCCN3c3nccs3)ccc2N1` (centres undefined), the cytotoxicity at 10 µM is -10.8%.

`CCc1nnc2n1CCN(C(=O)c1cc(Cl)c[nH]1)C2`: the cytotoxicity at 10 µM is -6.1%.

`O=C(CCc1ccncc1)N1CCCC(n2cccn2)C1` (centres undefined): the cytotoxicity at 10 µM was -5.57%.

Take `CCOCC(O)CN1CCN(C(=O)c2ccc(C)nc2)CC1` (centres undefined): the cytotoxicity at 10 µM turned out to be 0.661%.

With `CCc1nc(CN(C)C2CCN(CC(=O)N(C)C)C2)no1` (centres undefined), the cytotoxicity at 10 µM was -16.7%.

Consider `O=C(Cn1cccnc1=O)NCCc1ccc2c(c1)OCCO2`, for which the cytotoxicity at 10 µM amounted to 4.96%.

For `CCc1nccn1C1CCCN(C(=O)Cc2n[nH]c3ccccc23)C1` (centres undefined), the cytotoxicity at 10 µM is -0.337%.

Take `Cc1noc(C)c1CN(C)CC1CCCN1c1cccnn1` (centres undefined): the cytotoxicity at 10 µM is 0.746%.

Consider `Cc1ccccc1-n1nc(C)c(CN(C)C(C)Cc2ccccn2)c1C` (centres undefined), for which the cytotoxicity at 10 µM was 0.58%.

For the molecule `COCC1CN(Cc2ccoc2)Cc2nn(C)cc21` (centres undefined), the cytotoxicity at 10 µM was -81.7%.

As for `Cc1csc(NC(=O)c2cnc(C3CCNCC3)cn2)n1`, the cytotoxicity at 10 µM is -12.3%.

As for `c1cncc(COC[C@@H]2CCC[C@@]23CNCCO3)c1`, the cytotoxicity at 10 µM was -106%.
